From ChEMBL document CHEMBL1649289, “Paradoxical growth of Candida dubliniensis does not preclude in vivo response to echinocandin therapy” (2009)
Converted amounts (≈) assume the structure as drawn. Starred links: 1 amine or outer side, 2 acyl side, 3 side chain; linkers in the order of their positions; H or OH if unused. Positions of bridges follow the written chain, without caps; N, C: chain ends. Non-standard residues stand in square brackets, D forms with d. Residues, ends and D or L forms follow the SMILES beside them. *: point of attachment. hTyr(3S-OH,4S-OH,3'-OSO3H) = N[C@H](C(=O)O)[C@H](O)[C@@H](O)c1ccc(O)c(OS(=O)(=O)O)c1; pTerphenylCO(4''-OnC5H11) = CCCCCOc1ccc(-c2ccc(-c3ccc(C(=O)*)cc3)cc2)cc1; Orn(4R-OH,5R-OH) = O=C([C@H](C[C@@H](O)[C@@H](O)N[*:3])N[*:1])[*:2]; hTyr(3S-OH,4S-OH) = N[C@H](C(=O)O)[C@H](O)[C@@H](O)c1ccc(O)cc1; Pro(3S-OH,4S-Me) = C[C@H]1CN[C@H](C(=O)O)[C@H]1O; X1 = CCCCCOc1ccc(-c2cc(-c3ccc(C(=O)*)cc3)no2)cc1; Gln(3R-OH) = NC(=O)C[C@@H](O)[C@H](N)C(=O)O; Hyp = O=C(O)[C@@H]1C[C@@H](O)CN1

How the values were obtained:
Format in all cases: functional
[1] = system: Candida dubliniensis; experiment: Antifungal activity against Candida dubliniensis FMR 10032 infected in OF1 mouse assessed as fungal count in spleen at 10 mg/kg/day, iv […]
In short: (§1)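 Immunocompetent male OF1 mice, 10 per group, were challenged i.v. with 1.5 × 10^7 CFU. Drug was given i.v. once daily at 1 or 10 mg/kg for 3 days, starting 24 h post-challenge; controls were untreated. Mice were killed 1 day after the last dose. Kidneys and spleen were homogenized in saline, serial 10-fold dilutions were plated on Sabouraud agar at 35°C for 3 days, and mean log10 CFU was reported.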

[2] = system: Candida dubliniensis; experiment: Antifungal activity against Candida dubliniensis 10035 after 48 hrs; conditions: Candida dubliniensis, 10035, 48 h
In short: (§2)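 CLSI M27-A3 broth microdilution. Yeast inoculum was adjusted with a hemocytometer. MIC was read at 24 h or 48 h as the lowest concentration giving 50% growth inhibition.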

[3] = system: Candida dubliniensis; experiment: Antifungal activity against Candida dubliniensis FMR 10032 infected in immunosuppressed OF1 mouse assessed as fungal count in spleen at 1 mg/kg/day, iv […]
In short: (§3)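 Male OF1 mice, 10 per group, were immunosuppressed on infection day with cyclophosphamide 200 mg/kg i.p. plus 5-fluorouracil 150 mg/kg i.v., then challenged i.v. with 1.5 × 10^5 CFU. Drug was given at 1 mg/kg i.v. once daily for 5 days, starting 24 h after challenge. One day after treatment ended, kidney and spleen homogenates were plated in 10-fold dilutions on Sabouraud agar (35°C, 3 days) and mean log10 CFU was reported.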

[4] = system: Candida dubliniensis; experiment: Antifungal activity against Candida dubliniensis 10033 after 48 hrs; conditions: Candida dubliniensis, 10033, 48 h; in short: as §2
[5] = system: Candida dubliniensis; experiment: Antifungal activity against Candida dubliniensis 9453 by hemocytometry
In short: (§4)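 Minimal fungicidal concentration from the broth dilution test, defined as the lowest drug level giving ≥99.9% reduction in CFU/ml. Inocula were adjusted by hemocytometer.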

[6] = system: Candida dubliniensis; experiment: Antifungal activity against Candida dubliniensis 10034 by hemocytometry; in short: as §4
[7] = system: Candida dubliniensis; experiment: Antifungal activity against Candida dubliniensis 10031 by hemocytometry; in short: as §4
[8] = system: Candida dubliniensis; experiment: Antifungal activity against Candida dubliniensis 10033 by hemocytometry; in short: as §4
[9] = system: Candida dubliniensis; experiment: Antifungal activity against Candida dubliniensis FMR 10032 infected in OF1 mouse assessed as fungal count in kidney at 1 mg/kg/day, iv […]; in short: as §1
[10] = system: Candida dubliniensis; experiment: Antifungal activity against Candida dubliniensis FMR 10034 infected in OF1 mouse assessed as fungal count in kidney at 10 mg/kg/day, iv […]; in short: as §1
[11] = system: Candida dubliniensis; experiment: Antifungal activity against Candida dubliniensis 9456 after 24 hrs; conditions: Candida dubliniensis, 9456, 24 h; in short: as §2
[12] = system: Candida dubliniensis; experiment: Antifungal activity against Candida dubliniensis 10034 assessed as compound concentration at which paradoxical growth of observed after 48 hrs
In short: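 In the same broth dilution (CLSI M27-A3) tests, read at 24 or 48 h, this is the range of drug concentrations over which paradoxical growth appeared. It was not set when growth occurred across the whole tested range (trailing).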

[13] = system: Candida dubliniensis; experiment: Antifungal activity against Candida dubliniensis 9456 by hemocytometry; in short: as §4
[14] = system: Candida dubliniensis; experiment: Antifungal activity against Candida dubliniensis 10031 after 24 hrs; conditions: Candida dubliniensis, 10031, 24 h; in short: as §2
[15] = system: Candida dubliniensis; experiment: Antifungal activity against Candida dubliniensis 9453 after 48 hrs; conditions: Candida dubliniensis, 9453, 48 h; in short: as §2
[16] = system: Candida dubliniensis; experiment: Antifungal activity against Candida dubliniensis 10032 after 48 hrs; conditions: Candida dubliniensis, 10032, 48 h; in short: as §2
[17] = system: Candida dubliniensis; experiment: Antifungal activity against Candida dubliniensis 10031 after 48 hrs; conditions: Candida dubliniensis, 10031, 48 h; in short: as §2
[18] = system: Candida dubliniensis; experiment: Antifungal activity against Candida dubliniensis FMR 10032 infected in OF1 mouse assessed as fungal count in spleen at 1 mg/kg/day, iv […]; in short: as §1
[19] = system: Candida dubliniensis; experiment: Antifungal activity against Candida dubliniensis 10032 after 24 hrs; conditions: Candida dubliniensis, 10032, 24 h; in short: as §2
[20] = system: Candida dubliniensis; experiment: Antifungal activity against Candida dubliniensis 10035 after 24 hrs; conditions: Candida dubliniensis, 10035, 24 h; in short: as §2
[21] = system: Candida dubliniensis; experiment: Antifungal activity against Candida dubliniensis FMR 10034 infected in OF1 mouse assessed as fungal count in spleen at 1 mg/kg/day, iv […]; in short: as §1
[22] = system: Candida dubliniensis; experiment: Antifungal activity against Candida dubliniensis 9453 after 24 hrs; conditions: Candida dubliniensis, 9453, 24 h; in short: as §2
[23] = system: Candida dubliniensis; experiment: Antifungal activity against Candida dubliniensis 10034 after 24 hrs; conditions: Candida dubliniensis, 10034, 24 h; in short: as §2
[24] = system: Candida dubliniensis; experiment: Antifungal activity against Candida dubliniensis 10034 after 48 hrs; conditions: Candida dubliniensis, 10034, 48 h; in short: as §2
[25] = system: Candida dubliniensis; experiment: Antifungal activity against Candida dubliniensis FMR 10034 infected in immunosuppressed OF1 mouse assessed as fungal count in spleen at 1 mg/kg/day, iv […]; in short: as §3
[26] = system: Candida dubliniensis; experiment: Antifungal activity against Candida dubliniensis FMR 10034 infected in immunosuppressed OF1 mouse assessed as fungal count in kidney at 1 mg/kg/day, iv […]; in short: as §3
[27] = system: Candida dubliniensis; experiment: Antifungal activity against Candida dubliniensis FMR 10032 infected in immunosuppressed OF1 mouse assessed as fungal count in kidney at 1 mg/kg/day, iv […]; in short: as §3
[28] = system: Candida dubliniensis; experiment: Antifungal activity against Candida dubliniensis FMR 10034 infected in OF1 mouse assessed as fungal count in spleen at 10 mg/kg/day, iv […]; in short: as §1
[29] = system: Candida dubliniensis; experiment: Antifungal activity against Candida dubliniensis FMR 10032 infected in OF1 mouse assessed as fungal count in kidney at 10 mg/kg/day, iv […]; in short: as §1
[30] = system: Candida dubliniensis; experiment: Antifungal activity against Candida dubliniensis 9456 after 48 hrs; conditions: Candida dubliniensis, 9456, 48 h; in short: as §2
[31] = system: Candida dubliniensis; experiment: Antifungal activity against Candida dubliniensis 10033 after 24 hrs; conditions: Candida dubliniensis, 10033, 24 h; in short: as §2
[32] = system: Candida dubliniensis; experiment: Antifungal activity against Candida dubliniensis FMR 10034 infected in OF1 mouse assessed as fungal count in kidney at 1 mg/kg/day, iv […]; in short: as §1
[33] = system: Candida dubliniensis; experiment: Antifungal activity against Candida dubliniensis 10032 by hemocytometry; in short: as §4
[34] = system: Candida dubliniensis; experiment: Antifungal activity against Candida dubliniensis 9453 assessed as compound concentration at which paradoxical growth of observed after 48 hrs
In short: (§5)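 Broth dilution susceptibility testing of yeasts per CLSI reference method M27-A3, with inocula adjusted by hemocytometer count. Wells were read at 24 and 48 h. The paradoxical growth range is the span of drug concentrations (μg/ml) over which growth reappeared above the inhibitory concentration. Where growth occurred across the entire concentration range (trailing), no range was determined.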

[35] = system: Candida dubliniensis; experiment: Antifungal activity against Candida dubliniensis 10033 assessed as compound concentration at which paradoxical growth of observed after 48 hrs; in short: as §5
[36] = system: Candida dubliniensis; experiment: Antifungal activity against Candida dubliniensis 9456 assessed as compound concentration at which paradoxical growth of observed after 48 hrs; in short: as §5

Compound: CCCCCOc1ccc(-c2cc(-c3ccc(C(=O)N[C@H]4C[C@@H](O)[C@@H](O)NC(=O)[C@@H]5[C@@H](O)[C@@H](C)CN5C(=O)[C@H]([C@H](O)CC(N)=O)NC(=O)[C@H]([C@H](O)[C@@H](O)c5ccc(O)c(OS(=O)(=O)O)c5)NC(=O)[C@@H]5C[C@@H](O)CN5C(=O)[C@H]([C@@H](C)O)NC4=O)cc3)no2)cc1 [MICAFUNGIN] (X1-[Orn(4R-OH,5R-OH)]T[Hyp][hTyr(3S-OH,4S-OH,3'-OSO3H)][Gln(3R-OH)][Pro(3S-OH,4S-Me)]; lactam 1-C)
- log10cfu [1]: 3.58
- MIC50 [2]: 0.03 µg/mL (≈ 0.0236 µM)
- log10cfu [3]: 2.62
- MIC50 [4]: 0.25 µg/mL (≈ 0.197 µM)
- MFC [5]: > 16 µg/mL
- MFC [6]: > 16 µg/mL
- MFC [7]: > 16 µg/mL
- MFC [8]: 2 µg/mL (≈ 1.57 µM)
- log10cfu [9]: 4.25
- log10cfu [10]: 4.69
- MIC50 [11]: 0.06 µg/mL (≈ 0.0472 µM)
- Activity [12]: 2 µg/mL
- MFC [13]: > 16 µg/mL
- MIC50 [14]: 0.125 µg/mL (≈ 0.0984 µM)
- MIC50 [15]: 0.125 µg/mL (≈ 0.0984 µM)
- MIC50 [16]: 0.125 µg/mL (≈ 0.0984 µM)
- MIC50 [17]: 0.125 µg/mL (≈ 0.0984 µM)
- log10cfu [18]: 3.97
- MIC50 [19]: < 0.03 µg/mL
- MIC50 [20]: 0.03 µg/mL (≈ 0.0236 µM)
- log10cfu [21]: 4.79
- MIC50 [22]: 0.125 µg/mL (≈ 0.0984 µM)
- MIC50 [23]: 0.06 µg/mL (≈ 0.0472 µM)
- MIC50 [24]: 0.125 µg/mL (≈ 0.0984 µM)
- log10cfu [25]: 3.26
- log10cfu [26]: 6.47
- log10cfu [27]: 5.47
- log10cfu [28]: 4.18
- log10cfu [29]: 3.23
- MIC50 [30]: 0.125 µg/mL (≈ 0.0984 µM)
- MIC50 [31]: 0.125 µg/mL (≈ 0.0984 µM)
- log10cfu [32]: 6.33
- MFC [33]: 4 µg/mL (≈ 3.15 µM)

Compound: CCCCCOc1ccc(-c2ccc(-c3ccc(C(=O)N[C@H]4C[C@@H](O)[C@@H](O)NC(=O)[C@@H]5[C@@H](O)[C@@H](C)CN5C(=O)[C@H]([C@@H](C)O)NC(=O)[C@H]([C@H](O)[C@@H](O)c5ccc(O)cc5)NC(=O)[C@@H]5C[C@@H](O)CN5C(=O)[C@H]([C@@H](C)O)NC4=O)cc3)cc2)cc1 [ANIDULAFUNGIN] ({pTerphenylCO(4''-OnC5H11)}-[Orn(4R-OH,5R-OH)]T[Hyp][hTyr(3S-OH,4S-OH)]T[Pro(3S-OH,4S-Me)]; lactam 1-C)
- log10cfu [1]: 2.64
- MIC50 [2]: < 0.03 µg/mL
- log10cfu [3]: 2.62
- MIC50 [4]: 0.06 µg/mL (≈ 0.0526 µM)
- MFC [5]: > 16 µg/mL
- MFC [6]: > 16 µg/mL
- MFC [7]: > 16 µg/mL
- MFC [8]: 2 µg/mL (≈ 1.75 µM)
- log10cfu [9]: 5.65
- log10cfu [10]: 4.63
- MIC50 [11]: < 0.03 µg/mL
- Activity [12]: 4 µg/mL
- MFC [13]: > 16 µg/mL
- MIC50 [14]: < 0.03 µg/mL
- MIC50 [15]: < 0.03 µg/mL
- MIC50 [16]: < 0.03 µg/mL
- MIC50 [17]: < 0.03 µg/mL
- Activity [34]: 4 µg/mL
- log10cfu [18]: 4.21
- MIC50 [19]: < 0.03 µg/mL
- Activity [35]: 4 µg/mL
- Activity [36]: 8 µg/mL
- MIC50 [20]: < 0.03 µg/mL
- log10cfu [21]: 4.54
- MIC50 [22]: < 0.03 µg/mL
- MIC50 [23]: < 0.03 µg/mL
- MIC50 [24]: < 0.03 µg/mL
- log10cfu [25]: 2.96
- log10cfu [26]: 5.94
- log10cfu [27]: 5.75
- log10cfu [28]: 4.25
- log10cfu [29]: 2.95
- MIC50 [30]: < 0.03 µg/mL
- MIC50 [31]: < 0.03 µg/mL
- log10cfu [32]: 6.33
- MFC [33]: 2 µg/mL (≈ 1.75 µM)
